Laboratory results published in paper PMC9292889 (Clinical Pharmacology in Drug Development, 2020).
“Also recorded” adds a separate entry of the source. Marks after values point to notes of the source that are not given here.

Key:
[1] = patients weighing <40 kg; cited from earlier work
[2] = system: organic anion transporter 3; details: in vitro; cited from earlier work
[3] = system: breast cancer resistance protein; details: in vitro; cited from earlier work
[4] = cited from earlier work
[5] = Clinical laboratory tests; type: in vivo, human; details: for maximum mean decrease in ANC: day 10, 8 hours after dosing; for maximum mean decrease from baseline in ANC: day 1, 8 hours after dosing
Outline: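 Randomized, subject- and investigator-blinded study in healthy Chinese adults (screening ANC ≥2000 cells/μL). Oral dose of 2, 4 or 10 mg test compound or placebo, given after an overnight fast of at least 10 h with 200 mL water, meals 3 h later. Single dose on day 1, then once daily on days 4–10. Clinical laboratory tests were run throughout, and ANC/ALC change was taken from baseline.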

[6] = Single-dose plasma pharmacokinetics; type: in vivo, human; details: for Ratio of dose‐normalized geometric means AUC0‐∞ (90%CI) / Ratio of dose‐normalized geometric means Cmax (90%CI) / half-life: day 1; for half-life / Cmax / Tmax: human, plasma; for half-life: oral, across the 2‐ to 10‐mg dose range; for Cmax / Tmax: po; for Tmax: day 1, median (range); for CL/F: day 1, arithmetic mean (SD)
Outline: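 Fasted healthy Chinese adults took a single oral dose of test compound (2, 4 or 10 mg) with 200 mL water on day 1. Plasma was sampled at 0.5–48 h by LC-MS/MS (K2EDTA plasma, liquid-liquid extraction, validated 0.200–200.00 ng/mL). Noncompartmental Cmax, tmax, AUC0‑∞ and CL/F were derived. A power model gave ratios of dose-normalized geometric means against 2 mg, with 90% CI.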

cytochrome P450 3A4 = details: oxidative metabolism mediated by cytochrome P450 3A4; cited from earlier work
Safety and tolerability = type: in vivo, human; details: for Number of subjects (%) with ≥1 AE, all causalities: single and multiple doses
Outline: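 Fasted healthy Chinese adults received oral test compound (2, 4, 10 mg) or placebo, single dose on day 1 then once daily on days 4–10, blinded and randomized. TEAEs were defined as onset or worsening after dosing and coded by MedDRA term. They were tabulated by treatment, relationship to drug, day of onset and severity. Single 12-lead ECGs, supine/standing blood pressure and pulse rate, and laboratory tests were also recorded.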

[7] = system: multidrug and toxin extrusion protein 2‐K; details: in vitro; cited from earlier work
P‐glycoprotein = details: in vitro; cited from earlier work
[8] = Multiple-dose plasma pharmacokinetics; type: in vivo, human; details: for CL/F / RA (accumulation ratio): day 10, arithmetic mean (SD), N = 8; for Ratio of dose‐normalized geometric means AUCτ,ss (90%CI) / Ratio of dose‐normalized geometric means Cmax,ss (90%CI): multiple dose, day 10
Outline: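 Oral test compound (2, 4, 10 mg) was given once daily on days 4–10 after an overnight fast of at least 10 h. Plasma was sampled predose on days 4–10 to judge steady state, and at 0.5–48 h after the day-10 dose. LC-MS/MS after liquid-liquid extraction from K2EDTA plasma, validated 0.200–200.00 ng/mL. Noncompartmental AUCτ,ss, Cmax,ss, tmax, t½, CL/F and accumulation ratio were derived.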

CCS(=O)(=O)N1CC(CC#N)(n2cc(-c3ncnc4[nH]ccc34)cn2)C1 [Baricitinib]
t1/2 compared with adult populations [1]: substantially shorter
transporter substrate [2]: substrate
transporter substrate [3]: substrate
excreted in the urine in an unchanged form [4]: ~75%
mean renal clearance [4]: ~12 L/h^2
oral‐dose clearance [4]: 17 L/h
mean terminal‐phase t1/2 ([4]; healthy White subjects, noncompartmental PK method): approximately 8 hours
geometric mean terminal‐phase disposition half‐life (t1/2) ([4]; healthy White volunteers): about 8 hours
time for ANC and ALC values to return to baseline postdose ([5]; days 1 and 10): ≤ 24 h
maximum mean decrease in ANC ([5]; multiple dose 2 mg): 0.096 GI/L
maximum mean decrease in ANC ([5]; multiple dose 4 mg): 0.706 GI/L
maximum mean decrease in ANC ([5]; multiple dose 10 mg): 1.443 GI/L
time of increase in ALC after dosing ([5]; single and multiple doses): 16 h
time of maximum decrease in ANC after dosing ([5]; single and multiple doses): 8 h
maximum mean decrease from baseline in ANC ([5]; single dose 2 mg): 0.616 GI/L
maximum mean decrease from baseline in ANC ([5]; single dose 4 mg): 0.808 GI/L
maximum mean decrease from baseline in ANC ([5]; single dose 10 mg): 1.706 GI/L
Ratio of dose‐normalized geometric means AUC0‐∞ (90%CI) ([6]; 4 mg vs 2 mg, single dose): 1.05 (1.00‐1.11)
Ratio of dose‐normalized geometric means Cmax (90%CI) ([6]; 4 mg vs 2 mg, single dose): 1.09 (0.97‐1.22)
Ratio of dose‐normalized geometric means AUC0‐∞ (90%CI) ([6]; 10 mg vs 2 mg, single dose): 1.13 (1.01‐1.26)
Ratio of dose‐normalized geometric means Cmax (90%CI) ([6]; 10 mg vs 2 mg, single dose): 1.22 (0.94‐1.58)
half-life ([6]; mean t1/2, single dose): 5.9 to 7.4 h
half-life ([6]; t1/2, individual values, single dose): 4.5 to 11.8 h
Cmax ([6]; 2 mg): 24.6 ng/mL
Tmax ([6]; 2 mg, single oral 2 mg, N = 8): 1 h
Cmax ([6]; 4 mg): 51.3 ng/mL
Tmax ([6]; 4 mg, single oral 4 mg, N = 9): 1 h
Cmax ([6]; 10 mg): 152 ng/mL
Tmax ([6]; 10 mg, single oral 10 mg, N = 8): 0.75 h
CL/F ([6]; single oral 2 mg, N = 8): 14.5 (1.76) L/h
CL/F ([6]; single oral 4 mg, N = 8): 15.0 (2.48) ^a L/h
CL/F ([6]; single oral 10 mg, N = 8): 12.9 (1.24) L/h
dose identified as undergoing biotransformation (cytochrome P450 3A4): < 10%
ALT increased, drug related (number of TEAEs [number of subjects with TEAEs]) (Safety and tolerability; 2 mg (N = 8)): 0
ANC decreased, drug related (number of TEAEs [number of subjects with TEAEs]) (Safety and tolerability; 2 mg (N = 8)): 0
AST increased, drug related (number of TEAEs [number of subjects with TEAEs]) (Safety and tolerability; 2 mg (N = 8)): 0
Bilirubin increased, drug related (number of TEAEs [number of subjects with TEAEs]) (Safety and tolerability; 2 mg (N = 8)): 0
ECG abnormal, drug related (number of TEAEs [number of subjects with TEAEs]) (Safety and tolerability; 2 mg (N = 8)): 0
Hypotension, drug related (number of TEAEs [number of subjects with TEAEs]) (Safety and tolerability; 2 mg (N = 8)): 0
Orthostatic hypotension, drug related (number of TEAEs [number of subjects with TEAEs]) (Safety and tolerability; 2 mg (N = 8)): 0
Overall drug related TEAEs (number of TEAEs [number of subjects with TEAEs]) (Safety and tolerability; 2 mg (N = 8)): 0 (0)
Total number of TEAEs (all severities were “mild”), n, all causalities (Safety and tolerability; 2 mg (N = 8)): 2
Number of subjects (%) with ≥1 AE, all causalities (Safety and tolerability; 2 mg (N = 8)): 1 (12.5)
ALT increased, drug related (number of TEAEs [number of subjects with TEAEs]) (Safety and tolerability; 4 mg (N = 9)): 1 (1)
ANC decreased, drug related (number of TEAEs [number of subjects with TEAEs]) (Safety and tolerability; 4 mg (N = 9)): 1 (1)
AST increased, drug related (number of TEAEs [number of subjects with TEAEs]) (Safety and tolerability; 4 mg (N = 9)): 1 (1)
Bilirubin increased, drug related (number of TEAEs [number of subjects with TEAEs]) (Safety and tolerability; 4 mg (N = 9)): 0
ECG abnormal, drug related (number of TEAEs [number of subjects with TEAEs]) (Safety and tolerability; 4 mg (N = 9)): 0
Hypotension, drug related (number of TEAEs [number of subjects with TEAEs]) (Safety and tolerability; 4 mg (N = 9)): 0
Orthostatic hypotension, drug related (number of TEAEs [number of subjects with TEAEs]) (Safety and tolerability; 4 mg (N = 9)): 0
Overall drug related TEAEs (number of TEAEs [number of subjects with TEAEs]) (Safety and tolerability; 4 mg (N = 9)): 3 (2)
Total number of TEAEs (all severities were “mild”), n, all causalities (Safety and tolerability; 4 mg (N = 9)): 3
Number of subjects (%) with ≥1 AE, all causalities (Safety and tolerability; 4 mg (N = 9)): 2 (22.2)
ALT increased, drug related (number of TEAEs [number of subjects with TEAEs]) (Safety and tolerability; 10 mg (N = 8)): 2 (2)
ANC decreased, drug related (number of TEAEs [number of subjects with TEAEs]) (Safety and tolerability; 10 mg (N = 8)): 0
AST increased, drug related (number of TEAEs [number of subjects with TEAEs]) (Safety and tolerability; 10 mg (N = 8)): 1 (1)
Bilirubin increased, drug related (number of TEAEs [number of subjects with TEAEs]) (Safety and tolerability; 10 mg (N = 8)): 1 (1)
ECG abnormal, drug related (number of TEAEs [number of subjects with TEAEs]) (Safety and tolerability; 10 mg (N = 8)): 0
Hypotension, drug related (number of TEAEs [number of subjects with TEAEs]) (Safety and tolerability; 10 mg (N = 8)): 0
Orthostatic hypotension, drug related (number of TEAEs [number of subjects with TEAEs]) (Safety and tolerability; 10 mg (N = 8)): 1 (1)
Overall drug related TEAEs (number of TEAEs [number of subjects with TEAEs]) (Safety and tolerability; 10 mg (N = 8)): 5 (4)
Total number of TEAEs (all severities were “mild”), n, all causalities (Safety and tolerability; 10 mg (N = 8)): 6
Number of subjects (%) with ≥1 AE, all causalities (Safety and tolerability; 10 mg (N = 8)): 4 (50.0)
Severity of TEAEs (Safety and tolerability; all TEAEs reported during the study): mild
Serious adverse events (SAEs) (Safety and tolerability; during the study): no SAEs reported
12‐lead ECG changes (Safety and tolerability; following administration of baricitinib 2 to 10 mg): no clinically significant dose‐dependent ECG changes
Tolerability (Safety and tolerability; single and multiple oral once‐daily doses up to 10 mg): generally well tolerated
transporter substrate [7]: substrate
transporter substrate (P‐glycoprotein): substrate
CL/F ([8]; 2 mg once daily): 13.9 (1.66) L/h
RA (accumulation ratio) ([8]; 2 mg once daily): 1.11 (0.11)
CL/F ([8]; 4 mg once daily): 15.3 (2.64) L/h
RA (accumulation ratio) ([8]; 4 mg once daily): 1.06 (0.20)
Ratio of dose‐normalized geometric means AUCτ,ss (90%CI) ([8]; 4 mg vs 2 mg): 1.03 (0.97‐1.09)
Ratio of dose‐normalized geometric means Cmax,ss (90%CI) ([8]; 4 mg vs 2 mg): 0.99 (0.91‐1.08)
CL/F ([8]; 10 mg once daily): 13.1 (1.95) L/h
RA (accumulation ratio) ([8]; 10 mg once daily): 1.05 (0.07)
Ratio of dose‐normalized geometric means AUCτ,ss (90%CI) ([8]; 10 mg vs 2 mg): 1.07 (0.94‐1.23)
Ratio of dose‐normalized geometric means Cmax,ss (90%CI) ([8]; 10 mg vs 2 mg): 0.99 (0.81‐1.20)
AUC ([8]; human, plasma, oral, 2 mg): 146 ng·h/mL
Cmax ([8]; human, plasma, oral, 2 mg): 28.6 ng/mL
Tmax ([8]; human, plasma, oral, 2 mg): 0.5 h
half-life ([8]; human, plasma, oral, 2 mg): 5.68 h
AUC ([8]; human, plasma, oral, 4 mg): 268 ng·h/mL
Cmax ([8]; human, plasma, oral, 4 mg): 49.6 ng/mL
half-life ([8]; human, plasma, oral, 4 mg): 7.55 h
AUC ([8]; human, plasma, oral, 10 mg): 778 ng·h/mL
Cmax ([8]; human, plasma, oral, 10 mg): 138 ng/mL
half-life ([8]; human, plasma, oral, 10 mg): 7.39 h
Attainment of steady‐state plasma concentrations ([8]; once‐daily dosing days 4 through 10, predose samples): after the second day of once‐daily dosing; also recorded: after the second once‐daily dose
